Assay results from ChEMBL document CHEMBL2311290 (J Med Chem, 2013).
The source made the active and inactive calls. No cut-off for these calls is given here.

Experiments:
[1] = biological target: Coagulation factor XI (Homo sapiens) (UniProt P03951); experiment: Inhibition of human FXIa assessed as S-2366 hydrolysis at 250 uM after 10 mins by microplate reader analysis
How it was run: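 Human FXIa at 0.765 nM final in pH 7.4 Tris buffer (150 mM NaCl, 0.1% PEG8000, 0.02% Tween80). It is preincubated 10 min at 37 °C with the agent or solvent, then 345 µM S-2366 is added. Initial rate of A405 increase gives residual activity relative to no-inhibitor control.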

[2] = biological target: Coagulation factor XI (Homo sapiens) (UniProt P03951); experiment: Inhibition of human FXIa assessed as S-2366 hydrolysis at 300 uM after 10 mins by microplate reader analysis
How it was run: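 Human FXIa (0.765 nM final) preincubated 10 min at 37 °C with inhibitor or solvent reference in pH 7.4 50 mM Tris-HCl, 150 mM NaCl, 0.1% PEG8000, 0.02% Tween80. S-2366 (345 µM) then added, and initial A405 rate read on a microplate reader. Residual activity is expressed relative to the no-inhibitor control. Highest concentration tested was 300 µM.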

Blood [3] = experiment: Anticoagulant activity in human whole blood assessed as maximum amplitude at 20 ug/ml by thromboelastography (reference value: 59 mm); assay type: functional
How it was run: (§1)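 Thromboelastography in sodium-citrated human whole blood at 37 °C. 340 µL of blood containing 10 µL of the agent (or high-purity water) is added to a cup holding 20 µL of 200 mM CaCl2 stock, oscillating through 4°45′ at 0.1 Hz. Clot force on a central pin is recorded and read out as R, α, MA and G.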

Plasma [4] = experiment: Anticoagulant activity in human plasma assessed as concentration required to double […] prothrombin time; assay type: functional
How it was run: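 Prothrombin time is a one-stage recalcification assay read on a fibrometer. 10 µL of the agent is made up to 100 µL with citrated human plasma and incubated 30 s at 37 °C. Clotting is started with 200 µL of prewarmed thromboplastin-D. A quadratic trend line of clotting time versus concentration gives the concentration that doubles clotting time. Water or organic vehicle serves as the blank.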

Coagulation factor IX = Coagulation factor IX (Homo sapiens, UniProt P00740); experiment: Inhibition of human FIXa after 60 secs by spectrophotometry
Blood [5] = experiment: Anticoagulant activity in human whole blood assessed as angle alpha at 190 ug/ml by thromboelastography (reference value: 56.4 deg); assay type: functional; how it was run: as §1
Blood [6] = experiment: Anticoagulant activity in human whole blood assessed as angle alpha at 135 ug/ml by thromboelastography (reference value: 56.4 deg); assay type: functional; how it was run: as §1
Blood [7] = experiment: Anticoagulant activity in human whole blood assessed as clot formation time at 190 ug/ml by thromboelastography (reference value: 6.0 mins); assay type: functional; how it was run: as §1
[8] = biological target: Coagulation factor XI (Homo sapiens) (UniProt P03951); details: 3 uM
Blood [9] = experiment: Anticoagulant activity in human whole blood assessed as angle alpha at 20 ug/ml by thromboelastography (reference value: 56.4 deg); assay type: functional; how it was run: as §1
Coagulation factor X = Coagulation factor X (Homo sapiens, UniProt P00742); experiment: Inhibition of human FXa after 60 secs by spectrophotometry
[10] = biological target: T1, Coagulation factor VII (Homo sapiens) (UniProt P08709); experiment: Inhibition of human FVIIa at 3.7 mg/ml after 60 secs by spectrophotometry
T1 sequence (whole entry): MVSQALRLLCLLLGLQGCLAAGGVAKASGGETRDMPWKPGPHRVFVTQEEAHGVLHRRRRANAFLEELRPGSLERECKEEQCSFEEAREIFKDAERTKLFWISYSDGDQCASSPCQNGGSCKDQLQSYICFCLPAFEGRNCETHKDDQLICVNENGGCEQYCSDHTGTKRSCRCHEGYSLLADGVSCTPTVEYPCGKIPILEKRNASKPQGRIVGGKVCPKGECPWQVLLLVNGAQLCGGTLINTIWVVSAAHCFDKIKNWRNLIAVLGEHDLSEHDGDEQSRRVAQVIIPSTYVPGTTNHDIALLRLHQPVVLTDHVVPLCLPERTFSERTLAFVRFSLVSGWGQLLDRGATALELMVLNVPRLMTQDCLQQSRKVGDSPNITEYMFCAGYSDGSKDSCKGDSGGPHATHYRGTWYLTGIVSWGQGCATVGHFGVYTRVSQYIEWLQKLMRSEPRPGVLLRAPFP
How it was run: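 Chromogenic hydrolysis with at least six serial concentrations of the agent and spectrophotometric residual activity. Factor VIIa was 8 nM with 1000 µM Spectrozyme FVIIa plus 40 nM recombinant tissue factor. Bovine chymotrypsin was 500 ng/mL with 240 µM Spectrozyme CTY.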

Blood [11] = experiment: Anticoagulant activity in human whole blood assessed as maximum amplitude at 135 ug/ml by thromboelastography (reference value: 59 mm); assay type: functional; how it was run: as §1
Bos taurus = species: Bos taurus; experiment: Inhibition of bovine chymotrypsin at 1.8 mg/ml after 60 secs by spectrophotometry
Prothrombin = Prothrombin (Homo sapiens, UniProt P00734); experiment: Inhibition of human thrombin after 60 secs by spectrophotometry
How it was run: (§2)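 Chromogenic substrate hydrolysis at pH 7.4 with at least six serially diluted concentrations of the agent. Residual activity is read spectrophotometrically and the IC50 is obtained from a dose–response fit. Substrate levels were set from its KM. Final enzyme/substrate: thrombin 6 nM/50 µM Spectrozyme TH; FXa 1.09 nM/125 µM; FXIIa 5 nM/125 µM; FIXa 89 nM/850 µM.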

Blood [12] = experiment: Anticoagulant activity in human whole blood assessed as maximum amplitude at 280 ug/ml by thromboelastography (reference value: 59 mm); assay type: functional; how it was run: as §1
Blood [13] = experiment: Anticoagulant activity in human whole blood assessed as clot formation time at 135 ug/ml by thromboelastography (reference value: 6.0 mins); assay type: functional; how it was run: as §1
[14] = biological target: T2, Coagulation factor XII (Homo sapiens) (UniProt P00748); experiment: (§3) Inhibition of FXIIa (unknown origin) after 60 secs by spectrophotometry; how it was run: as §2
T2 sequence (whole entry): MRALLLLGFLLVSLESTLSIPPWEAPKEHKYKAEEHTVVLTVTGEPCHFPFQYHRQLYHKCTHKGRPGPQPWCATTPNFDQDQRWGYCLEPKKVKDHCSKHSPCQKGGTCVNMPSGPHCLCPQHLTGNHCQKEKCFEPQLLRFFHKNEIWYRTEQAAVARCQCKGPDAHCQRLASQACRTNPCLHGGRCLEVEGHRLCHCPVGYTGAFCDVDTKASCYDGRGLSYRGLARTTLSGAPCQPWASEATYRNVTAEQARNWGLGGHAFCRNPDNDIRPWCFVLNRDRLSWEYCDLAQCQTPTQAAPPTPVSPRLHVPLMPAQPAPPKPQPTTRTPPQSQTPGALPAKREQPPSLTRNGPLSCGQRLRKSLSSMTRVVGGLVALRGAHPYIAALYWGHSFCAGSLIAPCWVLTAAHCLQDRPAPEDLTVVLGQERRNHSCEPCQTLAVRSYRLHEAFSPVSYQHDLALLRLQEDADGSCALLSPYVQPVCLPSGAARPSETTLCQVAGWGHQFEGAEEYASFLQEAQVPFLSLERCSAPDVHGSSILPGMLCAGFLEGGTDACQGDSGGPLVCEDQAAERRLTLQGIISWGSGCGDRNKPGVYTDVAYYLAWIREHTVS

Coagulation factor XII = biological target: T3, Coagulation factor XII (Homo sapiens, UniProt P00748); experiment: as §3; how it was run: as §2
T3 sequence (P00748 whole entry): T2 sequence (whole entry)

[15] = biological target: T4, Serine protease 1 (Bos taurus) (UniProt P00760); experiment: Inhibition of bovine trypsin at 1.8 mg/ml after 60 secs by spectrophotometry
T4 sequence (whole entry): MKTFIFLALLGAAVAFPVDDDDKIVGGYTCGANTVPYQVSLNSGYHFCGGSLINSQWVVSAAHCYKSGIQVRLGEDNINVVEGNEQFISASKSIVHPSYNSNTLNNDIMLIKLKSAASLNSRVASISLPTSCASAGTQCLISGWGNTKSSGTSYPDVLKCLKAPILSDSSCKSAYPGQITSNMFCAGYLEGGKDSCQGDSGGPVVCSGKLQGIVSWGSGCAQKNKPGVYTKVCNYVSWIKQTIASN
How it was run: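 Chromogenic substrate hydrolysis assay of bovine trypsin (72.5 ng/mL in the well) with 80 µM substrate, with substrate level chosen from its KM. Enzyme stock was in 50 mM Tris-HCl pH 7.4, 150 mM NaCl, 0.1% PEG8000, 0.02% Tween80. Fractional residual activity was read spectrophotometrically across at least six serial inhibitor dilutions to derive IC50.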

Blood [16] = experiment: Anticoagulant activity in human whole blood assessed as clot formation time at 20 ug/ml by thromboelastography (reference value: 6.0 mins); assay type: functional; how it was run: as §1
Blood [17] = experiment: Anticoagulant activity in human whole blood assessed as clot formation time at 280 ug/ml by thromboelastography (reference value: 6.0 mins); assay type: functional; how it was run: as §1
Blood [18] = experiment: Anticoagulant activity in human whole blood assessed as maximum amplitude at 190 ug/ml by thromboelastography (reference value: 59 mm); assay type: functional; how it was run: as §1
Plasma [19] = experiment: Ratio of concentration required to double clotting time for compound to enoxaparin in human plasma; assay type: functional
Plasma [20] = experiment: Anticoagulant activity in human plasma assessed as concentration required to double activated partial […] time; assay type: functional
How it was run: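 Citrated pooled normal human plasma (90 µL) plus 10 µL of the test agent and 100 µL of prewarmed ellagic acid APTT reagent (0.2% ellagic acid). The mixture is incubated 4 min at 37 °C, then clotting is started with prewarmed 25 mM CaCl2 and read on a fibrometer. Clotting time versus concentration is fitted to a quadratic trend line to get the concentration that doubles it. Water or organic vehicle serves as the blank.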

Chain of Coagulation factor XI (Homo sapiens) (P03951 19-387 limits assumed): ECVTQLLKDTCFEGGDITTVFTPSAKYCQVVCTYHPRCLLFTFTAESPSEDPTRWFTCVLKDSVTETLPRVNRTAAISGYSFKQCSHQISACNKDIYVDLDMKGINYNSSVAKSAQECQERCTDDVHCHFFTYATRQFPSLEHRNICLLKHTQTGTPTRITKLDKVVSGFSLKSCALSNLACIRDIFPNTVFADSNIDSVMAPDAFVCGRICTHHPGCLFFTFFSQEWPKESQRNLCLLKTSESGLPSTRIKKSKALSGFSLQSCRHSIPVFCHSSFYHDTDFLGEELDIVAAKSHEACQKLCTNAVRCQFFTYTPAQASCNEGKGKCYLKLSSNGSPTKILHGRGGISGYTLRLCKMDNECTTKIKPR
Chain of Coagulation factor XI (Homo sapiens) (P03951 388-625 limits assumed): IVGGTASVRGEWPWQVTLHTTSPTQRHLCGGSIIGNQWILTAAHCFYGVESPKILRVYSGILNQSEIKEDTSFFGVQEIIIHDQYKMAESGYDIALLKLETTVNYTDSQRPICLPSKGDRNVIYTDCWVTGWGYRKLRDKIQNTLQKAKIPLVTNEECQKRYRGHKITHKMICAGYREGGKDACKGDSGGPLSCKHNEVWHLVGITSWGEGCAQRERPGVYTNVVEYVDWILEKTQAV
Chain of Coagulation factor IX (P00740 47-191 limits assumed): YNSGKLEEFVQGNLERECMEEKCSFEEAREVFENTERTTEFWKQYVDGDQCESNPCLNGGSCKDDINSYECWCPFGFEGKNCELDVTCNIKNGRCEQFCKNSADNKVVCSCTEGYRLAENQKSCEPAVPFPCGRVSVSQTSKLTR
Chain of Coagulation factor IX (P00740 227-461 limits assumed): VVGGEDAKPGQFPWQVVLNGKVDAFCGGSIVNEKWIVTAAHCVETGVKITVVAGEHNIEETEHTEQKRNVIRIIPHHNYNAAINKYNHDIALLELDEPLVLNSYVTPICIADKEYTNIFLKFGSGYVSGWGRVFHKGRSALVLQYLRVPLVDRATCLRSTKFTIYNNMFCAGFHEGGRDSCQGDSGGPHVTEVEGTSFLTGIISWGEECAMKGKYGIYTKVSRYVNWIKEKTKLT
Chain of Coagulation factor X (P00742 41-179 limits assumed): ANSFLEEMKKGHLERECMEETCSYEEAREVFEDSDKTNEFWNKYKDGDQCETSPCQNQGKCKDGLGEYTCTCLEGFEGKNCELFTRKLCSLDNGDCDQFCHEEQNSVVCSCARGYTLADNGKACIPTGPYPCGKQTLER
Chain of Coagulation factor X (P00742 235-488 limits assumed): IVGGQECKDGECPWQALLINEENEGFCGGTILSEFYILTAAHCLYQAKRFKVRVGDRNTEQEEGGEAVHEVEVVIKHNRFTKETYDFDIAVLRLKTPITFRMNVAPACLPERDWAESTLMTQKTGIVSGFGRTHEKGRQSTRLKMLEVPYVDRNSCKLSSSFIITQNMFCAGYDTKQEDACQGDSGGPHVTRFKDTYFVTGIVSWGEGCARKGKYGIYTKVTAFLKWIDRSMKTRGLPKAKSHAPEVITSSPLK

COc1cc([C@H]2Oc3cc([C@H]4Oc5cc(OS(=O)(=O)O)cc(O)c5C(=O)[C@@H]4OS(=O)(=O)O)ccc3O[C@@H]2COS(=O)(=O)O)ccc1OS(=O)(=O)O
inhibition [1]: inactive

O=C(/C=C/c1ccc(OS(=O)(=O)O)c(OS(=O)(=O)O)c1)O[C@@H]1C[C@](O)(C(=O)O)C[C@@H](OS(=O)(=O)O)[C@H]1OS(=O)(=O)O
inhibition [1]: inactive

O=C(CCCc1cc(OS(=O)(=O)O)ccc1OS(=O)(=O)O)N1CCc2c(ccc(OS(=O)(=O)O)c2OS(=O)(=O)O)C1
inhibition [1]: inactive

O=C(CCc1cc(OS(=O)(=O)O)ccc1OS(=O)(=O)O)N1CCc2cc(OS(=O)(=O)O)c(OS(=O)(=O)O)cc2C1
inhibition [1]: inactive

O=C(O)C1Cc2c(OS(=O)(=O)O)ccc(OS(=O)(=O)O)c2CN1C(=O)CCCCc1cc(OS(=O)(=O)O)ccc1OS(=O)(=O)O (centres undefined)
inhibition [1]: inactive

O=C(O)C1Cc2c(OS(=O)(=O)O)ccc(OS(=O)(=O)O)c2CN1C(=O)CCCc1cc(OS(=O)(=O)O)ccc1OS(=O)(=O)O (centres undefined)
inhibition [1]: inactive

O=C(O)C1Cc2c(OS(=O)(=O)O)ccc(OS(=O)(=O)O)c2CN1C(=O)CCc1cc(OS(=O)(=O)O)ccc1OS(=O)(=O)O (centres undefined)
inhibition [1]: inactive

O=C(O)C1Cc2cc(OS(=O)(=O)O)c(OS(=O)(=O)O)cc2CN1C(=O)CCCCc1cc(OS(=O)(=O)O)ccc1OS(=O)(=O)O (centres undefined)
inhibition [1]: inactive

O=C(O)C1Cc2cc(OS(=O)(=O)O)c(OS(=O)(=O)O)cc2CN1C(=O)CCCc1cc(OS(=O)(=O)O)ccc1OS(=O)(=O)O (centres undefined)
inhibition [1]: inactive

O=C(O)C1Cc2cc(OS(=O)(=O)O)c(OS(=O)(=O)O)cc2CN1C(=O)CCc1cc(OS(=O)(=O)O)ccc1OS(=O)(=O)O (centres undefined)
inhibition [1]: inactive

O=C(OC[C@H]1O[C@@H](OC(=O)c2cc(O)c(O)c(O)c2)[C@H](OC(=O)c2cc(O)c(O)c(O)c2)[C@@H](OC(=O)c2cc(O)c(O)c(O)c2)[C@@H]1OC(=O)c1cc(O)c(O)c(O)c1)c1cc(O)c(O)c(O)c1
inhibition [2]: inactive

O=C(OC[C@H]1O[C@@H](OC(=O)c2cc(OS(=O)(=O)[O-])c(O)c(OS(=O)(=O)[O-])c2)[C@H](OC(=O)c2cc(OS(=O)(=O)[O-])c(O)c(OS(=O)(=O)[O-])c2)[C@@H](OC(=O)c2cc(OS(=O)(=O)[O-])c(O)c(OS(=O)(=O)[O-])c2)[C@@H]1OC(=O)c1cc(OS(=O)(=O)[O-])c(O)c(OS(=O)(=O)[O-])c1)c1cc(OS(=O)(=O)[O-])c(O)c(OS(=O)(=O)[O-])c1.[Na+].[Na+].[Na+].[Na+].[Na+].[Na+].[Na+].[Na+].[Na+].[Na+] [sulfated pentagalloylglucoside]
Activity (Blood [3]): 62 mm | 2PT (Plasma [4]): 298 µg/mL | IC50 (Coagulation factor IX): 582 µM | Activity (Blood [5]): 9.4 degree | Activity (Blood [6]): 30.6 degree | Time (Blood [7]): 37.8 min | Efficacy [8]: 100% | Activity (Blood [9]): 51.4 degree | IC50 (Coagulation factor X): 136 µM | inhibition [10]: inactive | Activity (Blood [11]): 49.8 mm | inhibition (Bos taurus): inactive | IC50 (Prothrombin): 622 µM | Activity (Blood [12]): 15.1 mm | Time (Blood [13]): 22.8 min | Efficacy [14]: 55.7% | IC50 (Coagulation factor XII): 131 µM | inhibition [15]: inactive | Time (Blood [16]): 6.6 min | Time (Blood [17]): 87.1 min | Activity (Blood [18]): 43.5 mm | Ratio (Plasma [19]): 18 | 2aPTT (Plasma [20]): 96 µg/mL
